Columns and labels:
Heart [1] = test: Biodistribution in Kunming mouse heart at 1 uCi, iv after 2 mins by gamma counting; format: ADME, organism-based; settings: in vivo
Method in brief: (§1)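 125I-labeled tracer given intravenously to normal mice. Organs and blood were sampled at 2, 15, 30, 60, 120 and 240 min after injection. Uptake is expressed as % ID/g, averaged over 5 mice ± SD.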

Stomach [2] = test: Biodistribution in Kunming mouse stomach assessed per organ at 1 uCi, iv after 30 mins by gamma counting; format: ADME, organism-based; settings: in vivo, 0.5 h
Method in brief: (§2)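 Radioiodinated tracers given intravenously to normal mice; organs taken at 2, 15, 30, 60, 120 and 240 min after injection. Uptake expressed as % ID/g, mean ± SD of 5 mice; stomach values carry a table footnote.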

Muscle tissue [3] = test: Biodistribution in Kunming mouse muscle at 1 uCi, iv after 15 mins by gamma counting; format: ADME, organism-based; settings: in vivo, 0.25 h; method in brief: as §1
Heart [4] = test: Biodistribution in Kunming mouse heart at 1 uCi, iv after 30 mins by gamma counting; format: ADME, organism-based; settings: in vivo, 0.5 h; method in brief: as §1
Liver [5] = test: Biodistribution in Kunming mouse liver at 1 uCi, iv after 30 mins by gamma counting; format: ADME, organism-based; settings: in vivo, 0.5 h; method in brief: as §1
Spleen [6] = test: Biodistribution in Kunming mouse spleen at 1 uCi, iv after 60 mins by gamma counting; format: ADME, organism-based; settings: in vivo, 1 h; method in brief: as §2
Muscle tissue [7] = test: Biodistribution in Kunming mouse muscle at 1 uCi, iv after 30 mins by gamma counting; format: ADME, organism-based; settings: in vivo, 0.5 h; method in brief: as §1
Stomach [8] = test: Biodistribution in Kunming mouse stomach assessed per organ at 1 uCi, iv after 60 mins by gamma counting; format: ADME, organism-based; settings: in vivo, 1 h; method in brief: as §2
Heart [9] = test: Biodistribution in Kunming mouse heart at 1 uCi, iv after 60 mins by gamma counting; format: ADME, organism-based; settings: in vivo, 1 h; method in brief: as §1
Spleen [10] = test: Biodistribution in Kunming mouse spleen at 1 uCi, iv after 15 mins by gamma counting; format: ADME, organism-based; settings: in vivo, 0.25 h; method in brief: as §1
[11] = Octanol-phosphate buffer partition coefficient, log D of the compound at pH 7.4; format: physicochemical
Method in brief: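 Radioiodinated tracer partitioned between n-octanol and PBS at pH 7.4; log D reported as mean ± SD.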

Heart [12] = test: Biodistribution in Kunming mouse heart at 1 uCi, iv after 240 mins by gamma counting; format: ADME, organism-based; settings: in vivo, 4 h; method in brief: as §1
Lung [13] = test: Biodistribution in Kunming mouse lung at 1 uCi, iv after 30 mins by gamma counting; format: ADME, organism-based; settings: in vivo, 0.5 h; method in brief: as §1
Kidney [14] = test: Biodistribution in Kunming mouse kidney at 1 uCi, iv after 2 mins by gamma counting; format: ADME, organism-based; settings: in vivo; method in brief: as §1
Heart [15] = test: Biodistribution in Kunming mouse heart at 1 uCi, iv after 15 mins by gamma counting; format: ADME, organism-based; settings: in vivo, 0.25 h; method in brief: as §1
Lung [16] = test: Biodistribution in Kunming mouse lung at 1 uCi, iv after 15 mins by gamma counting; format: ADME, organism-based; settings: in vivo, 0.25 h; method in brief: as §1
Blood [17] = test: Biodistribution in Kunming mouse blood at 1 uCi, iv after 15 mins by gamma counting; format: ADME, organism-based; settings: in vivo, 0.25 h; method in brief: as §1
Brain [18] = test: Biodistribution in Kunming mouse brain at 1 uCi, iv after 120 mins by gamma counting; format: ADME, organism-based; settings: in vivo, 2 h; method in brief: as §1
Liver [19] = test: Biodistribution in Kunming mouse liver at 1 uCi, iv after 15 mins by gamma counting; format: ADME, organism-based; settings: in vivo, 0.25 h; method in brief: as §1
Spleen [20] = test: Biodistribution in Kunming mouse spleen at 1 uCi, iv after 2 mins by gamma counting; format: ADME, organism-based; settings: in vivo; method in brief: as §1
Lung [21] = test: Biodistribution in Kunming mouse lung at 1 uCi, iv after 120 mins by gamma counting; format: ADME, organism-based; settings: in vivo, 2 h; method in brief: as §1
Brain [22] = test: Biodistribution in Kunming mouse brain at 1 uCi, iv after 60 mins by gamma counting; format: ADME, organism-based; settings: in vivo, 1 h; method in brief: as §1
Kidney [23] = test: Biodistribution in Kunming mouse kidney at 1 uCi, iv after 60 mins by gamma counting; format: ADME, organism-based; settings: in vivo, 1 h; method in brief: as §1
Blood [24] = test: Biodistribution in Kunming mouse blood at 1 uCi, iv after 30 mins by gamma counting; format: ADME, organism-based; settings: in vivo, 0.5 h; method in brief: as §1
Spleen [25] = test: Biodistribution in Kunming mouse spleen at 1 uCi, iv after 240 mins by gamma counting; format: ADME, organism-based; settings: in vivo, 4 h; method in brief: as §1
Muscle tissue [26] = test: Biodistribution in Kunming mouse muscle at 1 uCi, iv after 2 mins by gamma counting; format: ADME, organism-based; settings: in vivo; method in brief: as §1
Lung [27] = test: Biodistribution in Kunming mouse lung at 1 uCi, iv after 240 mins by gamma counting; format: ADME, organism-based; settings: in vivo, 4 h; method in brief: as §1
Kidney [28] = test: Biodistribution in Kunming mouse kidney at 1 uCi, iv after 15 mins by gamma counting; format: ADME, organism-based; settings: in vivo, 0.25 h; method in brief: as §1
Liver [29] = test: Biodistribution in Kunming mouse liver at 1 uCi, iv after 120 mins by gamma counting; format: ADME, organism-based; settings: in vivo, 2 h; method in brief: as §1
Stomach [30] = test: Biodistribution in Kunming mouse stomach assessed per organ at 1 uCi, iv after 2 mins by gamma counting; format: ADME, organism-based; settings: in vivo; method in brief: as §2
Muscle tissue [31] = test: Biodistribution in Kunming mouse muscle at 1 uCi, iv after 240 mins by gamma counting; format: ADME, organism-based; settings: in vivo, 4 h; method in brief: as §1
Liver [32] = test: Biodistribution in Kunming mouse liver at 1 uCi, iv after 240 mins by gamma counting; format: ADME, organism-based; settings: in vivo, 4 h; method in brief: as §1
Lung [33] = test: Biodistribution in Kunming mouse lung at 1 uCi, iv after 60 mins by gamma counting; format: ADME, organism-based; settings: in vivo, 1 h; method in brief: as §1
Liver [34] = test: Biodistribution in Kunming mouse liver at 1 uCi, iv after 2 mins by gamma counting; format: ADME, organism-based; settings: in vivo; method in brief: as §1
Stomach [35] = test: Biodistribution in Kunming mouse stomach assessed per organ at 1 uCi, iv after 15 mins by gamma counting; format: ADME, organism-based; settings: in vivo, 0.25 h; method in brief: as §2
Kidney [36] = test: Biodistribution in Kunming mouse kidney at 1 uCi, iv after 120 mins by gamma counting; format: ADME, organism-based; settings: in vivo, 2 h; method in brief: as §1
Blood [37] = test: Biodistribution in Kunming mouse blood at 1 uCi, iv after 120 mins by gamma counting; format: ADME, organism-based; settings: in vivo, 2 h; method in brief: as §1
Blood [38] = test: Biodistribution in Kunming mouse blood at 1 uCi, iv after 60 mins by gamma counting; format: ADME, organism-based; settings: in vivo, 1 h; method in brief: as §1
Spleen [39] = test: Biodistribution in Kunming mouse spleen at 1 uCi, iv after 120 mins by gamma counting; format: ADME, organism-based; settings: in vivo, 2 h; method in brief: as §1
Liver [40] = test: Biodistribution in Kunming mouse liver at 1 uCi, iv after 60 mins by gamma counting; format: ADME, organism-based; settings: in vivo, 1 h; method in brief: as §1
Brain [41] = test: Biodistribution in Kunming mouse brain at 1 uCi, iv after 15 mins by gamma counting; format: ADME, organism-based; settings: in vivo, 0.25 h; method in brief: as §1
Brain [42] = test: Biodistribution in Kunming mouse brain at 1 uCi, iv after 2 mins by gamma counting; format: ADME, organism-based; settings: in vivo; method in brief: as §1
Muscle tissue [43] = test: Biodistribution in Kunming mouse muscle at 1 uCi, iv after 120 mins by gamma counting; format: ADME, organism-based; settings: in vivo, 2 h; method in brief: as §1
Blood [44] = test: Biodistribution in Kunming mouse blood at 1 uCi, iv after 240 mins by gamma counting; format: ADME, organism-based; settings: in vivo, 4 h; method in brief: as §1
Heart [45] = test: Biodistribution in Kunming mouse heart at 1 uCi, iv after 120 mins by gamma counting; format: ADME, organism-based; settings: in vivo, 2 h; method in brief: as §1
Lung [46] = test: Biodistribution in Kunming mouse lung at 1 uCi, iv after 2 mins by gamma counting; format: ADME, organism-based; settings: in vivo; method in brief: as §1
Brain [47] = test: Biodistribution in Kunming mouse brain at 1 uCi, iv after 240 mins by gamma counting; format: ADME, organism-based; settings: in vivo, 4 h; method in brief: as §1
Stomach [48] = test: Biodistribution in Kunming mouse stomach assessed per organ at 1 uCi, iv after 240 mins by gamma counting; format: ADME, organism-based; settings: in vivo, 4 h; method in brief: as §2
Brain [49] = test: Biodistribution in Kunming mouse brain at 1 uCi, iv after 30 mins by gamma counting; format: ADME, organism-based; settings: in vivo, 0.5 h; method in brief: as §1
Kidney [50] = test: Biodistribution in Kunming mouse kidney at 1 uCi, iv after 240 mins by gamma counting; format: ADME, organism-based; settings: in vivo, 4 h; method in brief: as §1
Stomach [51] = test: Biodistribution in Kunming mouse stomach assessed per organ at 1 uCi, iv after 120 mins by gamma counting; format: ADME, organism-based; settings: in vivo, 2 h; method in brief: as §2
Spleen [52] = test: Biodistribution in Kunming mouse spleen at 1 uCi, iv after 30 mins by gamma counting; format: ADME, organism-based; settings: in vivo, 0.5 h; method in brief: as §1
Kidney [53] = test: Biodistribution in Kunming mouse kidney at 1 uCi, iv after 30 mins by gamma counting; format: ADME, organism-based; settings: in vivo, 0.5 h; method in brief: as §1
Blood [54] = test: Biodistribution in Kunming mouse blood at 1 uCi, iv after 2 mins by gamma counting; format: ADME, organism-based; settings: in vivo; method in brief: as §1
Muscle tissue [55] = test: Biodistribution in Kunming mouse muscle at 1 uCi, iv after 60 mins by gamma counting; format: ADME, organism-based; settings: in vivo, 1 h; method in brief: as §1

Structure (SMILES): COc1ccc(/C=C/C(=O)n2ccc3cc([125I])ccc32)cc1
- Drug uptake (Heart [1]): 12.64 % ID/g
- Drug uptake (Stomach [2]): 4.92 %ID
- Drug uptake (Muscle tissue [3]): 2.62 % ID/g
- Drug uptake (Heart [4]): 2.45 % ID/g
- Drug uptake (Liver [5]): 14.05 % ID/g
- Drug uptake (Spleen [6]): 7.16 % ID/g
- Drug uptake (Muscle tissue [7]): 1.63 % ID/g
- Drug uptake (Stomach [8]): 5 %ID
- Drug uptake (Heart [9]): 1.53 % ID/g
- Drug uptake (Spleen [10]): 8.04 % ID/g
- logD [11]: 2.32
- Drug uptake (Heart [12]): 1.17 % ID/g
- Drug uptake (Lung [13]): 9.05 % ID/g
- Drug uptake (Kidney [14]): 12.01 % ID/g
- Drug uptake (Heart [15]): 3.52 % ID/g
- Drug uptake (Lung [16]): 11.13 % ID/g
- Drug uptake (Blood [17]): 5.82 % ID/g
- Drug uptake (Brain [18]): 0.42 % ID/g
- Drug uptake (Liver [19]): 18.05 % ID/g
- Drug uptake (Spleen [20]): 6 % ID/g
- Drug uptake (Lung [21]): 4.31 % ID/g
- Drug uptake (Brain [22]): 1.04 % ID/g
- Drug uptake (Kidney [23]): 5.71 % ID/g
- Drug uptake (Blood [24]): 4.9 % ID/g
- Drug uptake (Spleen [25]): 4.45 % ID/g
- Drug uptake (Muscle tissue [26]): 2.73 % ID/g
- Drug uptake (Lung [27]): 2.95 % ID/g
- Drug uptake (Kidney [28]): 9.31 % ID/g
- Drug uptake (Liver [29]): 9.3 % ID/g
- Drug uptake (Stomach [30]): 0.71 %ID
- Drug uptake (Muscle tissue [31]): 0.92 % ID/g
- Drug uptake (Liver [32]): 7.65 % ID/g
- Drug uptake (Lung [33]): 6.39 % ID/g
- Drug uptake (Liver [34]): 24.76 % ID/g
- Drug uptake (Stomach [35]): 4.06 %ID
- Drug uptake (Kidney [36]): 4.21 % ID/g
- Drug uptake (Blood [37]): 3.12 % ID/g
- Drug uptake (Blood [38]): 3.79 % ID/g
- Drug uptake (Spleen [39]): 6.18 % ID/g
- Drug uptake (Liver [40]): 12.3 % ID/g
- Drug uptake (Brain [41]): 2.29 % ID/g
- Drug uptake (Brain [42]): 2.19 % ID/g
- Drug uptake (Muscle tissue [43]): 0.65 % ID/g
- Drug uptake (Blood [44]): 2.78 % ID/g
- Drug uptake (Heart [45]): 1.21 % ID/g
- Drug uptake (Lung [46]): 21.76 % ID/g
- Drug uptake (Brain [47]): 0.21 % ID/g
- Drug uptake (Stomach [48]): 4.14 %ID
- Drug uptake (Brain [49]): 1.6 % ID/g
- Drug uptake (Kidney [50]): 4.05 % ID/g
- Drug uptake (Stomach [51]): 5.31 %ID
- Drug uptake (Spleen [52]): 7.12 % ID/g
- Drug uptake (Kidney [53]): 8.21 % ID/g
- Drug uptake (Blood [54]): 13.91 % ID/g
- Drug uptake (Muscle tissue [55]): 1.3 % ID/g

— ChEMBL document CHEMBL1828568, “Novel imaging agents for β-amyloid plaque based on the N-benzoylindole core” (Bioorg Med Chem Lett, 2011)
